Data from ChEMBL document CHEMBL3217620, “Relative impact of 3- and 5-hydroxyl groups of cytosporone B on cancer cell viability” (Medchemcomm, 2013).
Active and inactive are the calls of the source. The calls are words filed in the database; no cut-off is given here.

Columns and labels:
[1] = Cytotoxicity against human H460 cells after 72 hrs by MTT assay; type: functional, cell-based; conditions: NCI-H460, 72 h
Method in brief: (§1)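 NCI-H460 NSCLC cells, […] exponentially growing cells/well, seeded and left overnight. Compound added at 0.1, 1.0 and 10 μM (vehicle DMSO, 0.1% final) in RPMI-1640 with 10% FBS for 72 h. MTT then added at 0.5 mg/mL for 4 h, formazan dissolved in DMSO, absorbance read at 490 nm.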

BGC-823 [2] = experiment: Induction of apoptosis in human BGC823 cells assessed as procaspase9 cleavage at 15.5 uM after 48 hrs; type: functional
BGC-823 [3] = experiment: Induction of apoptosis in human BGC823 cells assessed as nuclear DNA condensation at 15.5 uM after 48 hrs; type: functional
LNCaP [4] = experiment: Cytotoxicity against human LNCAP cells at 20 uM after 72 hrs by MTT assay; type: functional
Method in brief: (§2)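 LNCaP cells at 5×10^3/well in RPMI-1640 with 10% FBS, attached 24 h. Treated 72 h with compound at 1–20 µM or DMSO alone (0.2% final). Viability by MTT per kit protocol. Points are means of six replicates ± SD; IC₅₀ interpolated from dose–response curves.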

[5] = Cytotoxicity against human H460 cells at 20 uM after 72 hrs by MTT assay; type: functional; conditions: NCI-H460, 72 h
NCI-H460 [6] = experiment: Induction of apoptosis in human H460 cells assessed as PARP cleavage at 10 uM after 8 hrs by SDS-PAGE; type: functional, cell-based
Method in brief: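 H460 cells in serum-free RPMI-1640, attached 12 h, then given 10 μM compound for 8 h. Lysed in Tris-HCl pH 7.9 buffer with NaCl, EDTA, Triton X-100 and protease inhibitors. Run on 12% SDS-PAGE, blotted to nitrocellulose, probed overnight at 4 °C with rabbit polyclonal anti-PARP, then HRP anti-rabbit IgG. ECL detection; β-actin reprobe as loading control.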

BGC-823 [7] = experiment: Induction of apoptosis in human BGC823 cells assessed as mitochondrial cytochrome c release at 15.5 uM after 48 hrs; type: functional
[8] = target: Nuclear receptor subfamily 4immunitygroup A member 1 (Homo sapiens) (UniProt P22736); experiment: Binding affinity to human recombinant N-terminal His6-tagged NR4A1 LBD expressed in Escherichia coli BL21 at 100 uM by NMR spectroscopy
[9] = Cytotoxicity against human H460 cells assessed as cell viability at 10 uM after 72 hrs by MTT assay; type: functional; conditions: NCI-H460, 72 h, read-out: Activity; method in brief: as §1
NCI-H460 [10] = experiment: Induction of apoptosis in human H460 cells assessed as chromatin condensation at 10 uM after 8 hrs by relative to control; type: functional
Method in brief: (§3)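 H460 cells in serum-free RPMI-1640 on coverslips, attached 12 h, given 10 μM compound for 8 h. Fixed in 3.7% paraformaldehyde, permeabilized in 0.3% Triton X-100/PBS, blocked in 3% BSA, DAPI-stained and viewed by fluorescence microscopy. Cells with nuclear fragmentation and/or chromatin condensation scored in 300-cell fields; mean of triplicates ± SD.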

NCI-H460 [11] = experiment: Induction of apoptosis in human H460 cells assessed as DNA fragmentation at 10 uM after 8 hrs by DAPI staining-based confocal microscopy relative to control; type: functional; method in brief: as §3
[12] = target: Nuclear receptor subfamily 4immunitygroup A member 1 (Homo sapiens) (UniProt P22736); experiment: Induction of translocation of NR4A1 from nucleus to cytoplasm in human H460 cells at 10 uM after 8 hrs by DAPI staining-based confocal microscopy relative to control; type: cell-based
Method in brief: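 Serum-starved H460 cells grown overnight on coverslips, treated 8 h with 10 µM compound or vehicle. Fixed (3.7% paraformaldehyde), permeabilized (0.3% Triton X-100, 10 min), blocked in 3% BSA. Stained with rabbit monoclonal anti-NR4A1 and Alexa Fluor 594 anti-rabbit IgG, nuclei with DAPI. Overlaid confocal images used to judge NR4A1 localization.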

LNCaP [13] = experiment: Cytotoxicity against human LNCAP cells after 72 hrs by MTT assay; type: functional, cell-based; method in brief: as §2
[14] = target: Nuclear receptor subfamily 4immunitygroup A member 1 (Homo sapiens) (UniProt P22736); experiment: Binding affinity to NR4A1 (unknown origin) at 0.1 uM by luciferase reporter gene assay relative to control
LNCaP [15] = experiment: Cytotoxicity against human LNCAP cells after 72 hrs; type: functional, cell-based
[16] = Cytotoxicity against human H460 cells after 48 hrs by MTT assay; type: functional, cell-based; conditions: NCI-H460, 48 h
[17] = target: Nuclear receptor subfamily 4immunitygroup A member 1 (Homo sapiens) (UniProt P22736); experiment: Binding affinity to human recombinant N-terminal His6-tagged NR4A1 LBD expressed in Escherichia coli BL21 at 50 uM by NMR spectroscopy
[18] = target: Nuclear receptor subfamily 4immunitygroup A member 1 (Homo sapiens) (UniProt P22736); experiment: Binding affinity to human recombinant N-terminal His6-tagged NR4A1 LBD expressed in Escherichia coli BL21 by isothermal titration calorimetry

Chain of Nuclear receptor subfamily 4immunitygroup A member 1 (Homo sapiens) (P22736 whole entry, the tested form may be a part): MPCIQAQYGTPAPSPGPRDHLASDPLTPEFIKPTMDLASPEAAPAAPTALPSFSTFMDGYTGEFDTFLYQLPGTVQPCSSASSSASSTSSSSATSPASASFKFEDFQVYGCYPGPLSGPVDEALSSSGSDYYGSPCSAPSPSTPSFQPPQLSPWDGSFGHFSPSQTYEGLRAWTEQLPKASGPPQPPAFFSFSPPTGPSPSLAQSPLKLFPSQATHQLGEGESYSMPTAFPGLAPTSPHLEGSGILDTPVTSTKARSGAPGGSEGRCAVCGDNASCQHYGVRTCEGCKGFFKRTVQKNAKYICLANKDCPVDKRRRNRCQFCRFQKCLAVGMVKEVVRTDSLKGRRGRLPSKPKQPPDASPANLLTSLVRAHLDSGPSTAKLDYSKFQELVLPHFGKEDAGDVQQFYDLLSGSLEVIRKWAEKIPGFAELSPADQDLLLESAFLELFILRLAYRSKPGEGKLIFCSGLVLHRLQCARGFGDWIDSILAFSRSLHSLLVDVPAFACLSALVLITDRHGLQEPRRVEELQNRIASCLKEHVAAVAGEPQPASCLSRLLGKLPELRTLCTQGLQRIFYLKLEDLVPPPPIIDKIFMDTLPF

| Activity [8] | Activity [12] | Ratio [14] | Activity [17] | Activity [18] | Compound | IC50 [1] [µM] | Activity (BGC-823 [2]) [%] | Activity (BGC-823 [3]) [%] | inhibition at 20 µM (LNCaP [4]) [%] | inhibition at 20 µM [5] [%] | Activity (NCI-H460 [6]) | Activity (BGC-823 [7]) [%] | viability at 10 µM [9] [%] | fold change (FC) (NCI-H460 [10]) | fold change (FC) (NCI-H460 [11]) | IC50 (LNCaP [13]) [µM] | IC50 (LNCaP [15]) [µM] | IC50 [16] [µM] |
| --- | --- | --- | --- | --- | --- | --- | --- | --- | --- | --- | --- | --- | --- | --- | --- | --- | --- | --- |
| Active | Active | 12.5 |  |  | CCCCCCCC(=O)c1c(O)cc(O)cc1CC(=O)OCC [CYTOSPORONE B] | 15.3 | 63 | 63 | 76 | 88 | Active | 63 | 50 | 4.4 | 4.4 | 13.4 |  |  |
|  | Active |  |  |  | FC(F)(F)c1ccc(C(c2c[nH]c3ccccc23)c2c[nH]c3ccccc23)cc1 | 4.6 |  |  | 97 |  | Active |  | 90 | 3.7 | 3.7 | 9.7 | 5 | 7.7 |
|  | Active |  | Active |  | CCCCCCCC(=O)c1c(O)cc(OC)cc1CC(=O)OCC | 15.9 |  |  | 80 | 75 | Active |  | 22 | 5.1 | 5.1 | 11.4 |  |  |
|  | inactive |  | inactive | inactive | CCCCCCCC(=O)c1c(CC(=O)OCC)cc(OC)cc1OC | > 20 |  |  | 14 | 11 | Active |  | 24 |  |  |  |  |  |
